{"source": "ChEMBL document CHEMBL1140861", "about": "“Short antisense oligonucleotides with novel 2'-4' conformationaly restricted nucleoside analogues show improved potency without increased toxicity in animals” (J Med Chem, 2009)", "key": {"Mus musculus [1]": {"tested_on": "Mus musculus", "assay": "Reduction of PTEN mRNA level in ip dosed BALB/c mouse liver administered twice a week for 3 weeks measured after 72 hrs of last dose", "assay_type": "functional", "in_short": "(§1)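 Male Balb/c mice, 6 weeks old, dosed ip twice weekly for 3 weeks at 0.5, 1.5, 4.7 and 15 mg/kg (two ASOs) or 0.7, 2.3, 7.2 and 23 mg/kg (MOE control); sacrificed 72 h after last dose; ALT, liver PTEN mRNA, liver and spleen weights and body weight gain assessed; ED50 derived; errors as sd.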"}, "Mus musculus [2]": {"tested_on": "Mus musculus", "assay": "Hepatotoxicity in BALB/c mouse assessed as increase in liver ALT level at 0.5 mg/kg, ip administered twice a week for 3 weeks measured after 72 hrs of last dose", "assay_type": "toxicity, organism-based", "parameters": "dose 0.5 mg/kg, route intraperitoneal", "conditions": "in vivo", "in_short": "as §1"}, "Mus musculus [3]": {"tested_on": "Mus musculus", "assay": "Toxicity in BALB/c mouse assessed as increase in liver weight at 0.5 mg/kg, ip administered twice a week for 3 weeks measured after 72 hrs of last dose", "assay_type": "organism-based", "parameters": "dose 0.5 mg/kg, route intraperitoneal", "conditions": "in vivo", "in_short": "as §1"}, "Mus musculus [4]": {"tested_on": "Mus musculus", "assay": "Toxicity in BALB/c mouse assessed as increase in liver weight at 1.5 mg/kg, ip administered twice a week for 3 weeks measured after 72 hrs of last dose", "assay_type": "organism-based", "parameters": "dose 1.5 mg/kg, route intraperitoneal", "conditions": "in vivo", "in_short": "as §1"}, "Mus musculus [5]": {"tested_on": "Mus musculus", "assay": "Hepatotoxicity in BALB/c mouse assessed as increase in liver ALT level at 1.5 mg/kg, ip administered twice a week for 3 weeks measured after 72 hrs of last dose", "assay_type": "toxicity, organism-based", "parameters": "dose 1.5 mg/kg, route intraperitoneal", "conditions": "in vivo", "in_short": "as §1"}, "Mus musculus [6]": {"tested_on": "Mus musculus", "assay": "Hepatotoxicity in BALB/c mouse assessed as increase in liver ALT level at 4.7 mg/kg, ip administered twice a week for 3 weeks measured after 72 hrs of last dose", "assay_type": "toxicity, organism-based", "parameters": "dose 4.7 mg/kg, route intraperitoneal", "conditions": "in vivo", "in_short": "as §1"}, "Mus musculus [7]": {"tested_on": "Mus musculus", "assay": "Hepatotoxicity in BALB/c mouse assessed as increase in liver ALT level at 15 mg/kg, ip administered twice a week for 3 weeks measured after 72 hrs of last dose", "assay_type": "toxicity, organism-based", "parameters": "dose 15 mg/kg, route intraperitoneal", "conditions": "in vivo", "in_short": "as §1"}, "Mus musculus [8]": {"tested_on": "Mus musculus", "assay": "Toxicity in BALB/c mouse assessed as increase in liver weight at 4.7 mg/kg, ip administered twice a week for 3 weeks measured after 72 hrs of last dose", "assay_type": "organism-based", "parameters": "dose 4.7 mg/kg, route intraperitoneal", "conditions": "in vivo", "in_short": "as §1"}, "Mus musculus [9]": {"tested_on": "Mus musculus", "assay": "Toxicity in BALB/c mouse assessed as increase in liver weight at 15 mg/kg, ip administered twice a week for 3 weeks measured after 72 hrs of last dose", "assay_type": "organism-based", "parameters": "dose 15 mg/kg, route intraperitoneal", "conditions": "in vivo", "in_short": "as §1"}, "Mus musculus [10]": {"tested_on": "Mus musculus", "assay": "Toxicity in BALB/c mouse assessed as increase in spleen weight at 0.5 mg/kg, ip administered twice a week for 3 weeks measured after 72 hrs of last dose", "assay_type": "organism-based", "parameters": "dose 0.5 mg/kg, route intraperitoneal", "conditions": "in vivo", "in_short": "as §1"}, "Mus musculus [11]": {"tested_on": "Mus musculus", "assay": "Toxicity in BALB/c mouse assessed as increase in spleen weight at 1.5 mg/kg, ip administered twice a week for 3 weeks measured after 72 hrs of last dose", "assay_type": "organism-based", "parameters": "dose 1.5 mg/kg, route intraperitoneal", "conditions": "in vivo", "in_short": "as §1"}, "Mus musculus [12]": {"tested_on": "Mus musculus", "assay": "Toxicity in BALB/c mouse assessed as increase in spleen weight at 4.7 mg/kg, ip administered twice a week for 3 weeks measured after 72 hrs of last dose", "assay_type": "organism-based", "parameters": "dose 4.7 mg/kg, route intraperitoneal", "conditions": "in vivo", "in_short": "as §1"}, "Mus musculus [13]": {"tested_on": "Mus musculus", "assay": "Toxicity in BALB/c mouse assessed as increase in spleen weight at 15 mg/kg, ip administered twice a week for 3 weeks measured after 72 hrs of last dose", "assay_type": "organism-based", "parameters": "dose 15 mg/kg, route intraperitoneal", "conditions": "in vivo", "in_short": "as §1"}, "Mus musculus [14]": {"tested_on": "Mus musculus", "assay": "Toxicity in BALB/c mouse assessed as reduction in body weight at 0.5 mg/kg, ip administered twice a week for 3 weeks measured after 72 hrs of last dose", "assay_type": "organism-based", "parameters": "dose 0.5 mg/kg, route intraperitoneal", "conditions": "in vivo", "in_short": "as §1"}, "Mus musculus [15]": {"tested_on": "Mus musculus", "assay": "Toxicity in BALB/c mouse assessed as reduction in body weight at 1.5 mg/kg, ip administered twice a week for 3 weeks measured after 72 hrs of last dose", "assay_type": "organism-based", "parameters": "dose 1.5 mg/kg, route intraperitoneal", "conditions": "in vivo", "in_short": "as §1"}, "Mus musculus [16]": {"tested_on": "Mus musculus", "assay": "Toxicity in BALB/c mouse assessed as reduction in body weight at 4.7 mg/kg, ip administered twice a week for 3 weeks measured after 72 hrs of last dose", "assay_type": "organism-based", "parameters": "dose 4.7 mg/kg, route intraperitoneal", "conditions": "in vivo", "in_short": "as §1"}, "Mus musculus [17]": {"tested_on": "Mus musculus", "assay": "Toxicity in BALB/c mouse assessed as reduction in body weight at 15 mg/kg, ip administered twice a week for 3 weeks measured after 72 hrs of last dose", "assay_type": "organism-based", "parameters": "dose 15 mg/kg, route intraperitoneal", "conditions": "in vivo", "in_short": "as §1"}, "Mus musculus [18]": {"tested_on": "Mus musculus", "assay": "Reduction of PTEN mRNA expression in ip dosed BALB/c mouse administered twice a week for 3 weeks assessed as antisense oligonucleotide level in liver measured after 72 hrs of last dose", "assay_type": "functional, organism-based"}, "Mus musculus [19]": {"organism": "Mus musculus", "assay": "Binding affinity to mouse PTEN mRNA assessed as melting temperature", "in_short": "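Tm of ASO–RNA duplex, i.e. melting temperature of the ASO hybridised to its complementary RNA.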"}, "bEND": {"tested_on": "bEND", "assay": "Reduction in mouse PTEN mRNA level expressed in mouse bEND cells", "assay_type": "functional, cell-based", "in_short": "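bEND mouse brain endothelial cells transfected with ASO using lipofectin; PTEN mRNA reduction measured over a dose range; IC50 taken from dose-response curves.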"}, "Mus musculus [20]": {"tested_on": "Mus musculus", "assay": "Reduction of PTEN mRNA level in ip dosed BALB/c mouse liver after 72 hrs", "assay_type": "functional"}, "Mus musculus [21]": {"tested_on": "Mus musculus", "assay": "Reduction of PTEN level in ip dosed BALB/c mouse liver at 37 mg/kg by Western blot analysis", "assay_type": "functional, organism-based", "parameters": "dose 37 mg/kg"}, "Mus musculus [22]": {"tested_on": "Mus musculus", "assay": "Metabolic stability in BALB/c mouse liver assessed as antisense oligonucleotide level at 18 mg/kg", "assay_type": "ADME, organism-based", "parameters": "dose 18 mg/kg", "conditions": "in vivo"}, "Mus musculus [23]": {"tested_on": "Mus musculus", "assay": "Reduction of PTEN mRNA level in BALB/c mouse liver at 32 mg/kg, ip after 72 hrs", "assay_type": "functional, organism-based", "parameters": "dose 32 mg/kg", "in_short": "(§2)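 Balb/c mice, 6 weeks old, n = 4 per dose group, single ip doses of 32, 66 or 100 mg/kg; killed 72 h after administration; serum ALT and liver PTEN mRNA quantified after sacrifice; errors as sd.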"}, "Mus musculus [24]": {"tested_on": "Mus musculus", "assay": "Reduction of PTEN mRNA level in BALB/c mouse liver at 66 mg/kg, ip after 72 hrs", "assay_type": "functional, organism-based", "parameters": "dose 66 mg/kg", "in_short": "as §2"}, "Mus musculus [25]": {"tested_on": "Mus musculus", "assay": "Reduction of PTEN mRNA level in BALB/c mouse liver at 100 mg/kg, ip after 72 hrs", "assay_type": "functional", "in_short": "as §2"}, "Mus musculus [26]": {"tested_on": "Mus musculus", "assay": "Hepatotoxicity in BALB/c mouse assessed as increase in liver ALT level at 100 mg/kg, ip after 72 hrs", "assay_type": "toxicity, organism-based", "parameters": "dose 100 mg/kg, route intraperitoneal", "conditions": "in vivo", "in_short": "as §2"}}, "note": "The source made the active and inactive calls. No cut-off for these calls is given here.", "data": [{"smiles": "Cc1cn([C@@H]2O[C@@]3(COP(O)(=S)O[C@H]4[C@H]5O[C@@H](C)[C@]4(COP(O)(=S)O[C@H]4C[C@H](n6cc(C)c(=O)[nH]c6=O)O[C@@H]4COP(O)(=S)O[C@H]4[C@@H](O)[C@H](n6cnc7c6N=CNC7N)O[C@@H]4COP(O)(=S)O[C@H]4[C@@H](O)[C@H](n6cnc7c(=O)[nH]c(N)nc76)O[C@@H]4COP(O)(=S)O[C@H]4[C@@H](O)[C@H](n6ccc(N)nc6=O)O[C@@H]4COP(O)(=S)O[C@H]4[C@@H](O)[C@H](n6cnc7c(N)ncnc76)O[C@@H]4COP(O)(=S)O[C@H]4[C@@H](O)[C@H](n6ccc(N)nc6=O)O[C@@H]4COP(O)(=S)O[C@H]4[C@@H](O)[C@H](n6cc(C)c(=O)[nH]c6=O)O[C@@H]4COP(O)(=S)O[C@H]4[C@@H](O)[C@H](n6cnc7c(=O)[nH]c(N)nc76)O[C@@H]4COP(O)(=S)O[C@H]4[C@@H](O)[C@H](n6cnc7c(=O)[nH]c(N)nc76)O[C@@H]4COP(O)(=S)O[C@H]4[C@@H](O)[C@H](n6ccc(N)nc6=O)O[C@@H]4COP(O)(=S)O[C@H]4[C@H]6O[C@@H](C)[C@]4(COP(O)(=S)O[C@H]4[C@H]7O[C@@H](C)[C@]4(COP(=O)(O)O)O[C@H]7n4ccc(=O)[nH]c4=O)O[C@H]6n4cc(C)c(N)nc4=O)O[C@H]5n4ccc(=O)[nH]c4=O)[C@H](C)O[C@@H]2[C@@H]3O)c(=O)nc1N", "note": "(stereo partly drawn)", "values": [{"measurement": "ED50", "setting": "Mus musculus [1]", "value": 2.4, "unit": "mg/kg"}, {"measurement": "Activity", "setting": "Mus musculus [2]", "value": "Toxic"}, {"measurement": "Activity", "setting": "Mus musculus [3]", "value": "Non-toxic"}, {"measurement": "Activity", "setting": "Mus musculus [4]", "value": "Non-toxic"}, {"measurement": "Activity", "setting": "Mus musculus [5]", "value": "Toxic"}, {"measurement": "Activity", "setting": "Mus musculus [6]", "value": "Toxic"}, {"measurement": "Activity", "setting": "Mus musculus [7]", "value": "Toxic"}, {"measurement": "Activity", "setting": "Mus musculus [8]", "value": "Non-toxic"}, {"measurement": "Activity", "setting": "Mus musculus [9]", "value": "Non-toxic"}, {"measurement": "Activity", "setting": "Mus musculus [10]", "value": "Non-toxic"}, {"measurement": "Activity", "setting": "Mus musculus [11]", "value": "Non-toxic"}, {"measurement": "Activity", "setting": "Mus musculus [12]", "value": "Non-toxic"}, {"measurement": "Activity", "setting": "Mus musculus [13]", "value": "Non-toxic"}, {"measurement": "Activity", "setting": "Mus musculus [14]", "value": "Toxic"}, {"measurement": "Activity", "setting": "Mus musculus [15]", "value": "Toxic"}, {"measurement": "Activity", "setting": "Mus musculus [16]", "value": "Toxic"}, {"measurement": "Activity", "setting": "Mus musculus [17]", "value": "Toxic"}, {"measurement": "EC50", "setting": "Mus musculus [18]", "value": 6.3, "unit": "µg/g"}, {"measurement": "Tm", "setting": "Mus musculus [19]", "value": 59.1, "unit": "°C"}, {"measurement": "IC50", "setting": "bEND", "value": 5.8, "unit": "nM"}, {"measurement": "ED50", "setting": "Mus musculus [20]", "value": 9, "unit": "mg/kg"}, {"measurement": "Activity", "setting": "Mus musculus [21]", "value": "Active"}, {"measurement": "Stability", "setting": "Mus musculus [22]", "value": 25, "unit": "µg/g"}, {"measurement": "Activity", "setting": "Mus musculus [23]", "value": "Active"}, {"measurement": "Activity", "setting": "Mus musculus [24]", "value": "Active"}, {"measurement": "Activity", "setting": "Mus musculus [25]", "value": "Active"}, {"measurement": "Activity", "setting": "Mus musculus [25]; route intraperitoneal", "value": ">90", "unit": "%"}, {"measurement": "Activity", "setting": "Mus musculus [26]", "value": "Non-toxic"}]}]}
